Source: paper PMC2196277 (The Journal of Experimental Medicine, 1997)

What was measured:
H2-K^d [1] = biological target: T1, H2-K^d (Mus musculus, UniProt P01902); format: cell-based, BALB/c
H2-K^d [2] = biological target: T1, H2-K^d; settings: ref [17], [19], [20]; cited from earlier work
[3] = biological target: T2, H2-K^d (L. monocytogenes-infected J774 cells) (Mus musculus, UniProt P01902); assay: CTL epitope quantification; format: cell-based, BALB/c; settings: for loss of epitope in BFA-treated cells after tetracycline: BFA added 3 h and TCN 4 h after infection; for time for which intracellularly retained H2-K^d binds new epitopes: BFA-treated, CHX–ANM 4 h after infection, up to; for epitopes per cell after CHX–ANM treatment: CHX and ANM added 4 h after infection
In short: (§1)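 J774 monolayers in antibiotic-free RP10 were infected for 30 min with log-phase L. monocytogenes (OD600 0.1), then kept in 5 μg/ml gentamicin. BFA was added 3 h post-infection, and tetracycline or CHX–ANM at 4 h. Cells were scraped, extracted in 0.1% TFA, homogenised, sonicated, ultracentrifuged and HPLC-fractionated. Fractions were titrated in triplicate on 51Cr-labelled P815 with Kd-restricted CTL clones against synthetic-peptide standards, giving epitopes per infected cell.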

H2-K^d [4] = biological target: T1, H2-K^d; format: cell-based, BALB/c; settings: infected cells; for half-life of peptide–H2-K^d complexes: normally trafficking H2-K^d (no BFA)
In short: as §1

[5] = biological target: T2, H2-K^d (L. monocytogenes-infected J774 cells); settings: ref [17], cited from earlier work
[6] = system: CTL responding to epitope; settings: murine infection with L. monocytogenes; ref [31]; cited from earlier work

T2 sequence (P01902 22-368): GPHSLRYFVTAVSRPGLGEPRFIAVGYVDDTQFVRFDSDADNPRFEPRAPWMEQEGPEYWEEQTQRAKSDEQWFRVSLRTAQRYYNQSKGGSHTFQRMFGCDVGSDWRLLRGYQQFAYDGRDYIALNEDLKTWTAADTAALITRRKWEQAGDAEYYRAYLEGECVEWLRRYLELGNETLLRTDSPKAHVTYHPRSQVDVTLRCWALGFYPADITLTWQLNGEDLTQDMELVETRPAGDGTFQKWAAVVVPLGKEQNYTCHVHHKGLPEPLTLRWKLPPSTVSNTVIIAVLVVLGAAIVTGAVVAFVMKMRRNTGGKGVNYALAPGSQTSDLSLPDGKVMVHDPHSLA
T2 sequence (P01887 21-119, further chain): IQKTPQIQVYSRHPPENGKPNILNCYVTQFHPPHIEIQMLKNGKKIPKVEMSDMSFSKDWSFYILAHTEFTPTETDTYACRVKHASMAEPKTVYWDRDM
T1 sequence (P01902 22-368): as the sequence (P01902 22-368) above
T1 sequence (P01887 21-119, further chain): as the sequence (P01887 21-119, further chain) above

Row | Compound | effect of BFA on H2-K^d trafficking / retention (H2-K^d [1]) | number of secreted antigen molecules degraded per H2-K^d-associated epitope (H2-K^d [2]) | epitopes per cell 3 h after tetracycline ([3]; 3 h after tetracycline (20 μg/ml, added 4 h after infection), no BFA) | increase of epitopes extracted from BFA-treated vs untreated cells ([3]; BFA added 3 h after infection, 6–7 h after infection, no tetracycline) | loss of epitope in BFA-treated cells after tetracycline [3] | time for which intracellularly retained H2-K^d binds new epitopes [3] | epitopes per cell after CHX–ANM treatment ([3]; no BFA) | epitopes per cell at tetracycline addition ([3]; start of drop after tetracycline (20 μg/ml, added 4 h after infection), no BFA) | stability of complex with H2-K^d (summary) (H2-K^d [4]) | half-life of complexes retained intracellularly with brefeldin A (H2-K^d [4]; + BFA) | half-life of peptide–H2-K^d complexes (H2-K^d [4]) | generation of epitope relative to p60 217-225 ([5]; L. monocytogenes infected J774 cells) | amount of epitope extracted relative to p60 217-225 ([5]; first few hours of infection, J774) | prevalence of epitope throughout cellular infection ([5]; infected cells, continuous antigen production) | effect of BFA on amount of epitope extracted ([3]; BFA added 3 h after infection, no tetracycline) | number of responding CTL relative to p60 449-457 [6]
1 | C[C@H]1CCC/C=C/[C@@H]2C[C@H](O)C[C@H]2[C@H](O)/C=C/C(=O)O1 [BFA, brefeldin A] | induces intracellular retention of H2-K^d molecules in infected J774 cells | – | – | – | – | – | – | – | – | – | – | – | – | – | – | –
2 | GYKDGNEYI [LLO 91-99, reference compound] | – | 3–11 | – | – | – | – | – | – | – | – | – | – | – | – | – | –
3 | IYVGNGQMI [p60 449-457] | – | 3–11 | 1,000 epitopes/cell | ~60% | very rapid | up to 3 h | decreases after CHX–ANM treatment | 9,000 epitopes/cell | forms a more labile complex with H2-K^d | 0.5 h | ~1 h | earlier and faster than p60 217-225 | ~10 times | greater than either LLO 91-99 or p60 217225 throughout cellular infection | – | –
4 | KYGVSVQDI [p60 217-225] | – | 35 | – | – | decreased only minimally | up to 3 h | stops increasing when host cell protein synthesis is inhibited | – | forms a stable complex with H2-K^d | – | > 6 h | – | – | – | not affected by BFA | 10 times
